# Several values for one entry are separate records, joined by “and”; a condition that tells them apart may be missing. Identical values can stand only once.
# Columns and labels:
# GL261 orthotopic glioma = assay: Syngeneic orthotopic mouse glioma model GL261/C57bl6, survival with radiation; type: in vivo
# [1] = test system: ATM targets including p53-S15, KAP1-S824, and ATM auto-phosphorylation at S1981; assay: Western blotting of ATM target phosphorylation; type: cell-based; conditions: western blot
# How it was run: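 Mouse GL261 cells were irradiated (5 Gy) or not and exposed to test compound 0.3, 1 or 3 µM, or KU-60019 3 µM as reference ATM inhibitor, or neither. Extracts were western blotted for p-p53 S15 and p-KAP1 S824, with GAPDH or KAP1 as loading controls, using Dylight-800 anti-rabbit and Alexa Fluor-680 anti-mouse secondaries.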
# human glioma T98G cells = assay: Radiosurvival colony-forming ability; type: cell-based; conditions: compared with KU-60019
# How it was run: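 T98G human glioma cells came from ATCC and grew in DMEM with 10% FBS and penicillin-streptomycin at 37°C, 5% CO2. Cultures were kept no longer than 2 months and tested mycoplasma-negative. Radiosensitization was scored as colony-forming ability after irradiation, with a reference ATM inhibitor run alongside.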
# Cell permeability = type: in vitro ADME
# [2] = test system: human HCT116 colon carcinoma cells; assay: Aberrant mitoses in isogenic HCT116 cells; type: cell-based; conditions: HCT116 p53−/− cells
# U87/shp53 cells [3] = assay: Live cell imaging of aberrant mitoses in U87/shp53 versus parental cells; type: cell-based, human; conditions: AZ32 3 µM, 5 Gy, time-lapse 16 hrs
# How it was run: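 U87 cells expressing H2B-mCherry and EGFP-Centrin2 were transduced with shp53 pLKO.1 puro or pBabe-puro, puromycin-selected and FACS-sorted mCherry+/EGFP+. They were grown 48–72 hr on glass-bottom dishes, given test compound 3 µM before 5 Gy, then imaged by spinning-disk confocal every 7 min from 2 hr post-IR for 16 hr. Aberrant mitoses were scored visually from chromatin and/or centrosome morphology.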
# mouse GL261 cells = assay: Radiosurvival colony-forming assay, GL261; type: cell-based; conditions: AZ32 3 µM, 2 and 4 Gy
# How it was run: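 Clonogenic radiosurvival in mouse GL261 cells grown in DMEM with 10% FBS. Cells were diluted and plated, exposed to test compound 3 µM or not, and irradiated at 0, 2 or 4 Gy. After about 2 weeks, colonies were stained with crystal violet and those of more than 50 cells were counted.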
# [4] = test system: intracranial NCI-H2228 (BM) tumors; assay: NCI-H2228 non-small cell lung cancer brain metastasis model, survival; type: in vivo, mouse; conditions: nude mice, AZ32 50 mg/kg BID
# How it was run: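 Luciferase-expressing NCI-H2228 lung cancer cells, grown in DMEM with 10% FBS, were implanted in the brains of nude mice. Mice were randomized to vehicle, radiation alone, test compound 50 mg/kg BID alone, or test compound plus radiation. Tumours were tracked by bioluminescence imaging and survival was followed.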
# ATR = ATR (Homo sapiens, UniProt Q13535); assay: Kinase selectivity, biochemical PIKK enzyme activity: ATR
# ATR, sequence (Q13535 whole entry): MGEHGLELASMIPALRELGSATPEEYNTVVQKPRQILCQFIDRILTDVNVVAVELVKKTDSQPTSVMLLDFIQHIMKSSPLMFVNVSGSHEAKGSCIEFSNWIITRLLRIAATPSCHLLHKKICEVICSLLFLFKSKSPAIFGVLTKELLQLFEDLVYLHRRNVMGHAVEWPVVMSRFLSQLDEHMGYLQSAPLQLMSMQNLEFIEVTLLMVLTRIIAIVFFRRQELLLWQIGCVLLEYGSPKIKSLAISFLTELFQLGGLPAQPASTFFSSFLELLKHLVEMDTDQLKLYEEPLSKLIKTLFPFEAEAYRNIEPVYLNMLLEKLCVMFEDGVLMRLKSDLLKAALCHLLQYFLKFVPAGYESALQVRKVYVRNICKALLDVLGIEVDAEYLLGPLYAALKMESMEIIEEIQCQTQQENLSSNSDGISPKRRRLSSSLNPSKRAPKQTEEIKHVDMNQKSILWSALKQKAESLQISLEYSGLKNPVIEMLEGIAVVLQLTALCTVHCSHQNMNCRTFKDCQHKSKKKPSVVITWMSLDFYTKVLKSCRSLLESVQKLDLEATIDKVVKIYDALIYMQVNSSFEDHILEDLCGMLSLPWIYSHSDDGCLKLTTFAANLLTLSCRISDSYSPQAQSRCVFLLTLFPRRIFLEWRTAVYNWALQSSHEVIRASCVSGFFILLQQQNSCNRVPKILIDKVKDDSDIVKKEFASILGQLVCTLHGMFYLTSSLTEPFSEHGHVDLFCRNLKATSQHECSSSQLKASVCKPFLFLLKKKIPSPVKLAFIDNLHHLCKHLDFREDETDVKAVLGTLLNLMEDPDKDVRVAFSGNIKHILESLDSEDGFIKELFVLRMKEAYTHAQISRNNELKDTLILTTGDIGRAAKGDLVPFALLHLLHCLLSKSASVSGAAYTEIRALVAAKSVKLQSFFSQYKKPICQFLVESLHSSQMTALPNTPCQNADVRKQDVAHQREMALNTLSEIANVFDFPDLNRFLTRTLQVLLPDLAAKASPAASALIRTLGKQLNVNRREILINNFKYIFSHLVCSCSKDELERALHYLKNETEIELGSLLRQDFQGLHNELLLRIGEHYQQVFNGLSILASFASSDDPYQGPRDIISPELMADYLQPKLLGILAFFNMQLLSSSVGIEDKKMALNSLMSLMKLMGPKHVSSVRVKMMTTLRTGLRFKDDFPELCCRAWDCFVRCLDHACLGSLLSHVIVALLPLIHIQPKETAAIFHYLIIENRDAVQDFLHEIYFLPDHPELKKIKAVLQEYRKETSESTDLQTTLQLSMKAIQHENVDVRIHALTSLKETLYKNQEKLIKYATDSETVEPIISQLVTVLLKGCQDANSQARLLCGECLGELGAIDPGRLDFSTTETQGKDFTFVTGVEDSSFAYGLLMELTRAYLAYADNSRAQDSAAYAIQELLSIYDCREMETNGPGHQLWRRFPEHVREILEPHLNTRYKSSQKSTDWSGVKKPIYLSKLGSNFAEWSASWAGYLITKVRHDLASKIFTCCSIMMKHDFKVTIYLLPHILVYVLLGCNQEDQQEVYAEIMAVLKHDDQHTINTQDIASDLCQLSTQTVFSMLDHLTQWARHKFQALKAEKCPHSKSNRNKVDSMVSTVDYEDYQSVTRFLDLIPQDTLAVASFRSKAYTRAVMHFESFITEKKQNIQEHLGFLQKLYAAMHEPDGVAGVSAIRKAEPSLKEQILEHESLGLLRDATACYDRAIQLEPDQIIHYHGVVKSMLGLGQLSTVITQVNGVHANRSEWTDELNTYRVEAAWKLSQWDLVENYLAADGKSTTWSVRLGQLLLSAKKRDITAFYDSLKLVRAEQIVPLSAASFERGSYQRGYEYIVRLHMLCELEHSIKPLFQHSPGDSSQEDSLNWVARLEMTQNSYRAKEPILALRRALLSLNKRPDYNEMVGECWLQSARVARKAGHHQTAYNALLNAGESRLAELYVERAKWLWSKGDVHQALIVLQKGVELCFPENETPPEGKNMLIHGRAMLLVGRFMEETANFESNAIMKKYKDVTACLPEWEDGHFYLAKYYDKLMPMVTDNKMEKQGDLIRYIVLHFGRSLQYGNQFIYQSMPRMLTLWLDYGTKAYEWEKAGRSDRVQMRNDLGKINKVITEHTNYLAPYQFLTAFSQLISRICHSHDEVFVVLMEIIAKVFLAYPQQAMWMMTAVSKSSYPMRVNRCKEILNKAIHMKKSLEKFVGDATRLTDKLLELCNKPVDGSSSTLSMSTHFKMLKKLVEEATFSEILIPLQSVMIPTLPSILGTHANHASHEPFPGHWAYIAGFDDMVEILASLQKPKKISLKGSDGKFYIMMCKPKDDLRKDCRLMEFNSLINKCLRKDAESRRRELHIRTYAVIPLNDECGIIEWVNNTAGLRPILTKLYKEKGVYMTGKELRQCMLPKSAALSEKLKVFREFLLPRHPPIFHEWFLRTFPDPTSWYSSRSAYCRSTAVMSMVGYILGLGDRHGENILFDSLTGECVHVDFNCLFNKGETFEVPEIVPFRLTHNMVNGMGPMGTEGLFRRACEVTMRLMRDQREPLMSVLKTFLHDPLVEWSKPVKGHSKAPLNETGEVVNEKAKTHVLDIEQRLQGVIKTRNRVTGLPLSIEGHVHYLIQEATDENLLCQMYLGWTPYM
# ATR, sequence (Q8WXE1 whole entry partner): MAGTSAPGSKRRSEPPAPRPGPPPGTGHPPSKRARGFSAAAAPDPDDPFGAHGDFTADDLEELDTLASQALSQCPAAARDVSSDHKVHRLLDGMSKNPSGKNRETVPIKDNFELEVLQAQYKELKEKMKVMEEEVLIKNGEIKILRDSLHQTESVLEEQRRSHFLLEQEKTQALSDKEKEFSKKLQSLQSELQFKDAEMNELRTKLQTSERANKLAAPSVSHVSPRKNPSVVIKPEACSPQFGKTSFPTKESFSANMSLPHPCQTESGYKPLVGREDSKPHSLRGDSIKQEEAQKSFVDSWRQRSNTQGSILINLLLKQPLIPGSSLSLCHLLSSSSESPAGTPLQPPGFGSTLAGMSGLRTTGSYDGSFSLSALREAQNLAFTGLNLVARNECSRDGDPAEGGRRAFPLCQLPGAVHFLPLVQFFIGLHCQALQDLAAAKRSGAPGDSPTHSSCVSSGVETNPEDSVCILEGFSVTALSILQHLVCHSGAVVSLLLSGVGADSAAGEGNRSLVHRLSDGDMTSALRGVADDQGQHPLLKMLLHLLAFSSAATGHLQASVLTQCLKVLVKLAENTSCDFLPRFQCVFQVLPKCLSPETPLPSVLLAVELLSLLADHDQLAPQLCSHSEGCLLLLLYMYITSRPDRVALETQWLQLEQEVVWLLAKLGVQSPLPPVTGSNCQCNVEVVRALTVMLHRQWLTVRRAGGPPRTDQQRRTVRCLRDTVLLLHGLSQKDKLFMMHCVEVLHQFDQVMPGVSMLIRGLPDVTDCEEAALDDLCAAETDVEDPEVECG
# pS1981ATM = pS1981ATM (Homo sapiens, UniProt Q13315); assay: ATM cell assay; type: cell-based; conditions: read-out: pS1981ATM IC50 (ATM cell IC50)
# mouse GL261 glioma cells = assay: Mitotic catastrophe triple staining; type: cell-based; conditions: 24 hr
# How it was run: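 GL261 cells on chamber slides (DMEM, 10% FBS, 37°C, 5% CO2) were treated with test compound 3 µM and/or 2 Gy, or left untreated. Fixed at 24 hr and immunostained for γ-H2AX, p-(S10)-histone H3 and cleaved caspase 3, with DAPI counterstain; confocal imaging. Triple-positive cells were counted as mitotic catastrophe and expressed as a fraction of all cells.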
# [5] = Tolerability of AZ32 plus head irradiation in mice; type: in vivo; conditions: C57bl6 mice, AZ32 and 2×5 Gy conformal SARRP
# U87/shp53 cells [6] = assay: Radiosensitization of U87/shp53 versus parental U87/puro cells; type: cell-based, human; conditions: AZ32 3 µM
# [7] = test system: human glioma cell lines LN18, U1242, T98G, DBTRG, U87MG; assay: Radiosurvival of human glioma cell line panel with AZ32; type: cell-based; conditions: LN18, U1242, T98G (mutant p53), U87MG (wild-type p53)
# [8] = test system: pp53 (S15), pKAP1 (S824) in mouse glioma GL261 cells; assay: Western blotting of DDR in GL261 cells; type: cell-based; conditions: 5 Gy, AZ32 0.3, 1 or 3 µM
# How it was run: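 Mouse GL261 glioma cells, grown in DMEM with 10% FBS, got 5 Gy or no irradiation plus test compound (0.3, 1 or 3 µM), reference ATM inhibitor (3 µM) or neither. Extracts were western blotted for p-p53 Ser15 and p-KAP1 Ser824, with GAPDH or KAP1 as loading controls. Detection used Dylight-800 anti-rabbit and Alexa Fluor-680 anti-mouse secondaries.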
# [9] = Mouse oral exposure: plasma and brain; type: in vivo; conditions: from Kpuu of Table 1
# [10] = test system: human HCT116 colon carcinoma cells; assay: CFA radiosurvival of isogenic HCT116 cells; type: cell-based; conditions: HCT116 p53+/+ cells versus mutant p53 cells
compound,measurement,setting,value
"COCc1ccc(-c2ccc3ncc(C(N)=O)c(N[C@H](C)C4CCOCC4)c3c2)cn1 [AZ31, 6-[6-(methoxymethyl)-3-pyridinyl]-4-([(1R)-1-(tetrahydro-2H-pyran-4-yl)ethyl]amino)-3-quinolinecarboxamide]",Radiosensitization of GL261 tumors,"GL261 orthotopic glioma; administered orally, prolonged low radiation dose treatment schedule",unable to significantly radiosensitize tumors
same,Block of phosphorylation of ATM targets,"[1]; p53-S15, KAP1-S824, ATM S1981",effectively blocked phosphorylation
same,Potency compared to KU-60019 in blocking ATM target phosphorylation,[1]; lanes 2–6,at least 10 fold
same,Radiosensitization by colony-forming ability,human glioma T98G cells,radiosensitized cells to a similar extent as KU-60019
CNC(=O)c1ccc(-c2cnc3cnc(-c4ccccc4)cn23)cc1 [AZ32],Cell permeability,Cell permeability,high cell permeability
same,Aberrant mitoses and polyploidy cells on addition of AZ32 before IR,[2],almost a doubling of aberrant mitoses and polyploidy cells
same,Survival versus radiation alone,"GL261 orthotopic glioma; AZ32 200 mg/kg p.o. QD, whole-head 137-Cs irradiation 4×2.5 Gy",significantly (p = 0.019) prolonged the survival
same,Aberrant mitoses in shp53 cells relative to parental cells,U87/shp53 cells [3],4.2 fold and ~ 4 fold
same,Radiosensitization in radiosurvival colony-forming assay,mouse GL261 cells,became more radiosensitive
same,"Survival of mice, AZ32 in combination with radiation",[4],survived much longer than mice in the radiation alone or AZ32 alone groups
same,Selectivity over ATR,ATR,adequate selectivity over ATR
same,IC50,pS1981ATM,310 nM
same,Triple+ cells (mitotic catastrophe) of all cells,mouse GL261 glioma cells; AZ32 3 µM and radiation 2 Gy,4%
same,Mitotic catastrophe in AZ32+IR over IR alone,"mouse GL261 glioma cells; AZ32 3 µM, 2 Gy",4 fold
same,Radiation toxicity,[5],did not notice any radiation toxicity
same,Sensitivity of U87/shp53 cells to AZ32 radiosensitization relative to parental cells,U87/shp53 cells [6],2–4 fold
same,Radiosensitization of human glioma cell line panel,[7],all radiosensitized in vitro
same,Block of phosphorylation of p53 and KAP-1 after radiation,[8],blocked the phosphorylation of p53 and KAP-1 after radiation
same,Enhancement of BBB penetration over AZ31,[9],8.7 fold
same,Sensitivity to AZ32 and radiation by CFA,[10],more sensitive to AZ32 and radiation compared to mutant p53 cells
"C[C@@H]1CN(CC(=O)Nc2ccc3c(c2)Cc2cccc(-c4cc(=O)cc(N5CCOCC5)o4)c2S3)C[C@H](C)O1 [KU-60019, reference compound]",Radiosensitization of GL261 tumors,GL261 orthotopic glioma; administered intra-tumorally by CED immediately prior to radiation,radiosensitized by KU-60019 (p = 0.0001)

# — publication PMC6072596 (Molecular cancer therapeutics, 2018)
